# Measurements from PMC3850770 (Chemical research in toxicology, 2012).
# T1: P450 2S1 (Homo sapiens, UniProt Q96SQ9)
# T1 sequence (Q96SQ9 1-504): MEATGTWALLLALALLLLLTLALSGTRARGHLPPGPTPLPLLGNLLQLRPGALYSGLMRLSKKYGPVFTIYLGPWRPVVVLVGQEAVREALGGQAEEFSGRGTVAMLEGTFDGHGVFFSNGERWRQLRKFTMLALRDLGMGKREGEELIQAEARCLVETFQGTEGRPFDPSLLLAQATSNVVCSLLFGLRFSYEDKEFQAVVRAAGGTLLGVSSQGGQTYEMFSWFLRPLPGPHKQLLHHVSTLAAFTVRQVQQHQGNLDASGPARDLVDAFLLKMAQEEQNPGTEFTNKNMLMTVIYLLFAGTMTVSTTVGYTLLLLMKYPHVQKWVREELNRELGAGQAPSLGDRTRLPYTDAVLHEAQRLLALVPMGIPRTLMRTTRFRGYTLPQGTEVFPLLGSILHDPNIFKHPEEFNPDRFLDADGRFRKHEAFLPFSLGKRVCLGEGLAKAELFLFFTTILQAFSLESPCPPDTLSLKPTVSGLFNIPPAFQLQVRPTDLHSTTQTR
# T2: P450 2W1 (Homo sapiens, UniProt Q8TAV3)
# T2 sequence (Q8TAV3 23-490): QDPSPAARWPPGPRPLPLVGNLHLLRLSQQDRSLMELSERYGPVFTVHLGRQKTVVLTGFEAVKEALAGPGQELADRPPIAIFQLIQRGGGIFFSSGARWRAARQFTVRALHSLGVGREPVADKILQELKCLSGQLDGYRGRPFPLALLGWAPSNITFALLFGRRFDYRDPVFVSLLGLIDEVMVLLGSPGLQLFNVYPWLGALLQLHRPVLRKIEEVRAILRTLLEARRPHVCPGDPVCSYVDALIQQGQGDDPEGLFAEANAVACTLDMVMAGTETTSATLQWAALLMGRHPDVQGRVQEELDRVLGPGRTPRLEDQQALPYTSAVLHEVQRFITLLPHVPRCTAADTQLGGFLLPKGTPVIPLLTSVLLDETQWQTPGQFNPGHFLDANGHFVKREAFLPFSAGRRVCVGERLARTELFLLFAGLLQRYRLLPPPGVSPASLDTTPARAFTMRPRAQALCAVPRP
# T3: P450 1A1 (Homo sapiens, UniProt P04798)
# T3 sequence (P04798 1-512): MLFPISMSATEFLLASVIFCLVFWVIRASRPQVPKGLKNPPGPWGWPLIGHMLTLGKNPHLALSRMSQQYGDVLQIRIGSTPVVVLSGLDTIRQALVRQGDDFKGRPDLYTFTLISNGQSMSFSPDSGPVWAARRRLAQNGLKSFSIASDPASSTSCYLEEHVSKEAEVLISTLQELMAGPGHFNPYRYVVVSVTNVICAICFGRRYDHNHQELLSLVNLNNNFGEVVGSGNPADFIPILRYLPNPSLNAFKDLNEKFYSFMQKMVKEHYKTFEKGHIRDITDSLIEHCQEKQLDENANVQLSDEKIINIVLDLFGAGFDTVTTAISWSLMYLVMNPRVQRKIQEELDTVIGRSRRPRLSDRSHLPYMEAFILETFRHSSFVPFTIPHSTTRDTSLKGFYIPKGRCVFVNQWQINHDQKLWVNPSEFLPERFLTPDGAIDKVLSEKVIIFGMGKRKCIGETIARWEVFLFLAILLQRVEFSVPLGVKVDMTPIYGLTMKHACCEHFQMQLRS
# Experiments:
# P450 2S1 = target: T1, P450 2S1; experiment: Preliminary incubation with P450 2S1, products by HPLC-UV; type: in vitro ADME; conditions: recombinant human P450 2S1
# Procedure, shortened: (§1)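 Recombinant human P450 at 0.3–0.8 μM, either in E. coli membranes or purified and reconstituted with 2-fold excess NADPH-P450 reductase plus 30 μM DLPC. Substrate 100 μM with NADPH-generating system in 0.10 M potassium phosphate, pH 7.4; 37 °C for 30–60 min. Extracted into 2 volumes CH2Cl2, residue taken up in CH3CN. Read by C18 HPLC with photodiode-array UV, acetonitrile/water gradient containing 0.5% formic acid.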
# P450 2W1 [1] = target: T2, P450 2W1; experiment: Preliminary incubation with P450 2W1, products by HPLC-UV; type: in vitro ADME; conditions: recombinant human P450 2W1
# Procedure, shortened: as §1
# P450 2W1 [2] = target: T2, P450 2W1; experiment: Steady-state kinetics of P450 2W1-catalyzed oxidation; type: in vitro ADME
# Procedure, shortened: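 Same P450 and NADPH-generating levels as qualitative incubations, in 0.10 M phosphate, pH 7.4. Substrate 0–200 μM, in duplicate, at 37 °C. With 2W1: 10 min (dimethoxyphenyl substrate) or 15 min (aminophenyl substrate); with 1A1: 15 and 25 min respectively. CH2Cl2 quench, benzothiazole internal standard added, extract quantified by HPLC-UV. Km and kcat from nonlinear regression.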
# [3] = system: P450 2W1, P450 1A1, or human liver microsomes; experiment: GSH adduct formation from oxidation products; type: in vitro ADME; conditions: 5 mM GSH, 100 μM substrate, LC-MS
# Procedure, shortened: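 P450 2W1 or 1A1 in E. coli membranes, or human liver microsomes pooled from ten donors, at 0.50 μM with 100 μM substrate, 5 mM GSH and 4 μg mL−1 catalase. Incubated 12–15 h at 37 °C, stopped with 2 volumes CH3CN; supernatant analysed by ESI+ LC-MS.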
# MDA 468 cells = conditions: ref [12], [13]; cited from earlier work
# P450 1A1 = target: T3, P450 1A1; experiment: Steady-state kinetics of P450 1A1-catalyzed oxidation; type: in vitro ADME; conditions: oxidation of 5F 203 to form 8a
# MCF-7 cells = conditions: ref [12], [13]; cited from earlier work
# IGROV-1 cells = conditions: ref [12], [13]; cited from earlier work
# [4] = system: colon, lung, and breast cancer cell lines; conditions: ref [19]; cited from earlier work
# dGuo = dGuo adduct formation with synthetic 10; conditions: after Ac2O activation, 37 °C under argon 2 h, LC-MS m/z 524
# [5] = Solubility in organic solvents; type: physicochemical; conditions: in CHCl3 and CH3OH
# [6] = substrate: Cc1cc(-c2nc3cc(F)ccc3s2)ccc1N; experiment: Steady-state kinetics of P450 1A1-catalyzed oxidation; type: in vitro ADME, human; conditions: pH 7.4, 37.0 °C
# [7] = substrate: COc1ccc(-c2nc3cc(F)ccc3s2)cc1OC; experiment: as above; type: in vitro ADME, human; conditions: other: P450 1A1, substrate GW 610, product 4c; pH 7.4; 37.0 °C
# [8] = other: P450 1A1, substrate 5F 203, product 8a
# [9] = other: P450 1A1, substrate 5F 203, product 8b
molecule,measurement,setting,value
"c1ccc(-c2nc3ccccc3s2)cc1 [2-phenylbenzothiazole, reference compound]",product formation on incubation with P450 2S1,P450 2S1,No products were observed
same,product formation on incubation with P450 2W1,P450 2W1 [1],No products were observed
"Cc1cc(-c2nc3cc(F)ccc3s2)ccc1N [5F 203, 2-(4-Amino-3-methylphenyl)-5-fluorobenzothiazole]",kcat,"P450 2W1 [2]; P450 2W1, substrate 5F 203, product 8a",0.0158 ± 0.0017 s⁻¹
same,kcat,"P450 2W1 [2]; P450 2W1, substrate 5F 203, product 10",0.00933 ± 0.001 s⁻¹
same,Km at 15 min,"P450 2W1 [2]; human, pH 7.4, Km, P450 2W1, substrate 5F 203, product 8a",31 ± 11 µM
same,Km at 15 min,"P450 2W1 [2]; human, pH 7.4, Km, P450 2W1, substrate 5F 203, product 10",35 ± 12 µM
same,GSH conjugate formation,[3],detected
same,GI50,MDA 468 cells,< 1 nM
same,efficiency of P450 1A1 relative to P450 2W1,P450 1A1,~ 2 fold
same,GI50,MCF-7 cells,< 1 nM
same,product formation on incubation with P450 2S1,P450 2S1,no products were observed
same,product formation on incubation with P450 2W1,P450 2W1 [1],Products were formed
same,GI50,IGROV-1 cells,< 1 nM
"COc1ccc(-c2nc3cc(F)ccc3s2)cc1OC [GW 610, 5-Fluoro-2-(3,4-dimethoxyphenyl)-benzothiazole]",kcat,"P450 2W1 [2]; P450 2W1, substrate GW 610, product 4c",0.0633 ± 0.0067 s⁻¹
same,efficiency of P450 2W1 relative to P450 1A1,P450 2W1 [2]; formation of 4c from GW 610,5 fold
same,Km at 10 min,"P450 2W1 [2]; human, pH 7.4, Km, P450 2W1, substrate GW 610, product 4c",22 ± 7 µM
same,GSH conjugate formation,[3],detected
same,product formation on incubation with P450 2S1,P450 2S1,no products were observed
same,GI50,[4],< 0.1 nM
same,product formation on incubation with P450 2W1,P450 2W1 [1],Products were formed
"Cc1cc(-c2nc3cc(F)ccc3s2)ccc1NO [compound 10, 2-(4-Hydroxylamino-3-methylphenyl)-5-fluorobenzothiazole]",dGuo adduct formation,dGuo,consistent with a dGuo adduct of compound 10
same,solubility,[5],very poor
P450 1A1 (Homo sapiens) (protein) MLFPISMSATEFLLASVIFCLVFWVIRASRPQVPKGLKNPPGPWGWPLIGHMLTLGKNPHLALSRMSQQYGDVLQIRIGSTPVVVLSGLDTIRQALVRQGDDFKGRPDLYTFTLISNGQSMSFSPDSGPVWAARRRLAQNGLKSFSIASDPASSTSCYLEEHVSKEAEVLISTLQELMAGPGHFNPYRYVVVSVTNVICAICFGRRYDHNHQELLSLVNLNNNFGEVVGSGNPADFIPILRYLPNPSLNAFKDLNEKFYSFMQKMVKEHYKTFEKGHIRDITDSLIEHCQEKQLDENANVQLSDEKIINIVLDLFGAGFDTVTTAISWSLMYLVMNPRVQRKIQEELDTVIGRSRRPRLSDRSHLPYMEAFILETFRHSSFVPFTIPHSTTRDTSLKGFYIPKGRCVFVNQWQINHDQKLWVNPSEFLPERFLTPDGAIDKVLSEKVIIFGMGKRKCIGETIARWEVFLFLAILLQRVEFSVPLGVKVDMTPIYGLTMKHACCEHFQMQLRS,Km,[6]; [8],32 ± 9 µM
same,kcat,[6]; [8],0.0283 ± 0.00333 s⁻¹
same,kcat/Km,[6]; [8],900 ± 333 M⁻¹ s⁻¹
same,Km,[6]; [9],29 ± 8 µM
same,kcat,[6]; [9],0.0517 ± 0.005 s⁻¹
same,kcat/Km,[6]; [9],1830 ± 500 M⁻¹ s⁻¹
same,Km,[7],10 ± 3 µM
same,kcat,[7],0.00617 ± 0.0005 s⁻¹
same,kcat/Km,[7],600 ± 167 M⁻¹ s⁻¹
